Measurements: ChEMBL document CHEMBL5096186, “Design, Synthesis, and Biological Evaluation of Novel Pyrimido[4,5-b]indole Derivatives Against Gram-Negative Multidrug-Resistant Pathogens” (J Med Chem, 2021)
Converted amounts (≈) assume the structure as drawn.

Tests used:
[1] = system: Staphylococcus aureus; assay: Antibacterial activity against methicillin-sensitive Staphylococcus aureus strains 15 1 to 4 assessed as reduction in bacterial growth incubated for 18 to 20 hrs by CLSI based microdilution method; assay type: functional; conditions: time 18-20 hrs
In short: (§1)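 Broth microdilution per CLSI. Compounds dissolved in DMSO (levofloxacin and meropenem in water) as 64 μg/mL stock, then serial twofold dilutions in broth giving 64 to 0.008 μg/mL. […] Clinical isolates tested as several strains per group; racemic GP-1 served as positive control; values given as MIC ranges.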

[2] = system: Staphylococcus epidermidis; assay: Antibacterial activity against methicillin-sensitive Staphylococcus epidermidis strains 15 1 to 4 assessed as reduction in bacterial growth incubated for 18 to 20 hrs by CLSI based microdilution method; assay type: functional; conditions: time 18-20 hrs; in short: as §1
[3] = system: Escherichia coli; assay: Antibacterial activity against ESBL-producing Escherichia coli ATCC 35218 strains 15 1 to 3 assessed as reduction in bacterial growth incubated for 18 to 20 hrs by CLSI based microdilution method; assay type: functional; conditions: time 18-20 hrs
In short: (§2)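 CLSI broth microdilution. Compounds in DMSO (levofloxacin and meropenem in water), serial twofold dilutions in broth, 64 to 0.008 μg/mL. […] Results reported as MIC ranges across strains.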

[4] = system: Escherichia coli; assay: Antibacterial activity against Escherichia coli ATCC 35218 strains 15 1 to 3 assessed as reduction in bacterial growth incubated for 18 to 20 hrs by CLSI based microdilution method; assay type: functional; conditions: time 18-20 hrs; in short: as §2
[5] = system: Pseudomonas aeruginosa; assay: Antibacterial activity against multidrug resistant Pseudomonas aeruginosa strains 15 1 to 3 assessed as reduction in bacterial growth incubated for 18 to 20 hrs by CLSI based microdilution method; assay type: functional; conditions: time 18-20 hrs; in short: as §1
[6] = system: Escherichia coli; assay: Antibacterial activity against ESBL-producing multidrug resistant Escherichia coli assessed as reduction in bacterial growth incubated for 18 to 20 hrs by CLSI based microdilution method; assay type: functional; conditions: time 18-20 hrs; in short: as §1
[7] = system: Escherichia coli; assay: Antibacterial activity against multidrug resistant wild type Escherichia coli ATCC BAA-2340 assessed as reduction in bacterial growth incubated for 18 to 20 hrs by CLSI based microdilution method; assay type: functional; conditions: time 18-20 hrs; in short: as §1
[8] = system: Escherichia coli; assay: Antibacterial activity against multidrug resistant wild type Escherichia coli NCTC 13353 assessed as reduction in bacterial growth incubated for 18 to 20 hrs by CLSI based microdilution method; assay type: functional; conditions: time 18-20 hrs; in short: as §1
[9] = system: Klebsiella pneumoniae; assay: Antibacterial activity against KPC2-producing multidrug resistant Klebsiella pneumoniae assessed as reduction in bacterial growth incubated for 18 to 20 hrs by CLSI based microdilution method; assay type: functional; conditions: time 18-20 hrs; in short: as §1
[10] = system: Klebsiella pneumoniae; assay: Antibacterial activity agains wild type Klebsiella pneumoniae ATCC BAA-1705 assessed as reduction in bacterial growth incubated for 18 to 20 hrs by CLSI based microdilution method; assay type: functional; conditions: time 18-20 hrs; in short: as §2
[11] = system: Klebsiella pneumoniae; assay: Antibacterial activity agains wild type Klebsiella pneumoniae ATCC BAA-2470 assessed as reduction in bacterial growth incubated for 18 to 20 hrs by CLSI based microdilution method; assay type: functional; conditions: time 18-20 hrs; in short: as §1
[12] = system: Acinetobacter baumannii; assay: Antibacterial activity agains OXA23-producing multidrug resistant Acinetobacter baumannii assessed as reduction in bacterial growth incubated for 18 to 20 hrs by CLSI based microdilution method; assay type: functional; conditions: time 18-20 hrs; in short: as §1
[13] = system: Acinetobacter baumannii; assay: Antibacterial activity against wild type Acinetobacter baumannii NCTC 13304 assessed as reduction in bacterial growth incubated for 18 to 20 hrs by CLSI based microdilution method; assay type: functional; conditions: time 18-20 hrs; in short: as §1
[14] = system: Pseudomonas aeruginosa; assay: Antibacterial activity against IMP4-producing multidrug resistant Pseudomonas aeruginosa assessed as reduction in bacterial growth incubated for 18 to 20 hrs by CLSI based microdilution method; assay type: functional; conditions: time 18-20 hrs; in short: as §1
[15] = system: Pseudomonas aeruginosa; assay: Antibacterial activity against wild type Pseudomonas aeruginosa ATCC 27853 assessed as reduction in bacterial growth incubated for 18 to 20 hrs by CLSI based microdilution method; assay type: functional; conditions: time 18-20 hrs; in short: as §2
[16] = system: Staphylococcus aureus; assay: Antibacterial activity against methicillin-resistant Staphylococcus aureus strains 15 1 to 4 assessed as reduction in bacterial growth incubated for 18 to 20 hrs by CLSI based microdilution method; assay type: functional; conditions: time 18-20 hrs; in short: as §1
[17] = biological target: hERG (KCNH2) potassium channel (Homo sapiens, UniProt Q12809); assay: Inhibition of hERG potassium channel assessed as maximum inhibition rate at 40 uM at -80 mV holding potential incubated for 120 seconds by whole cell-automated voltage clamp analysis assay relative to control; assay type: toxicity; conditions: time 120 sec
Sequence of hERG (KCNH2) potassium channel (Q12809 whole entry): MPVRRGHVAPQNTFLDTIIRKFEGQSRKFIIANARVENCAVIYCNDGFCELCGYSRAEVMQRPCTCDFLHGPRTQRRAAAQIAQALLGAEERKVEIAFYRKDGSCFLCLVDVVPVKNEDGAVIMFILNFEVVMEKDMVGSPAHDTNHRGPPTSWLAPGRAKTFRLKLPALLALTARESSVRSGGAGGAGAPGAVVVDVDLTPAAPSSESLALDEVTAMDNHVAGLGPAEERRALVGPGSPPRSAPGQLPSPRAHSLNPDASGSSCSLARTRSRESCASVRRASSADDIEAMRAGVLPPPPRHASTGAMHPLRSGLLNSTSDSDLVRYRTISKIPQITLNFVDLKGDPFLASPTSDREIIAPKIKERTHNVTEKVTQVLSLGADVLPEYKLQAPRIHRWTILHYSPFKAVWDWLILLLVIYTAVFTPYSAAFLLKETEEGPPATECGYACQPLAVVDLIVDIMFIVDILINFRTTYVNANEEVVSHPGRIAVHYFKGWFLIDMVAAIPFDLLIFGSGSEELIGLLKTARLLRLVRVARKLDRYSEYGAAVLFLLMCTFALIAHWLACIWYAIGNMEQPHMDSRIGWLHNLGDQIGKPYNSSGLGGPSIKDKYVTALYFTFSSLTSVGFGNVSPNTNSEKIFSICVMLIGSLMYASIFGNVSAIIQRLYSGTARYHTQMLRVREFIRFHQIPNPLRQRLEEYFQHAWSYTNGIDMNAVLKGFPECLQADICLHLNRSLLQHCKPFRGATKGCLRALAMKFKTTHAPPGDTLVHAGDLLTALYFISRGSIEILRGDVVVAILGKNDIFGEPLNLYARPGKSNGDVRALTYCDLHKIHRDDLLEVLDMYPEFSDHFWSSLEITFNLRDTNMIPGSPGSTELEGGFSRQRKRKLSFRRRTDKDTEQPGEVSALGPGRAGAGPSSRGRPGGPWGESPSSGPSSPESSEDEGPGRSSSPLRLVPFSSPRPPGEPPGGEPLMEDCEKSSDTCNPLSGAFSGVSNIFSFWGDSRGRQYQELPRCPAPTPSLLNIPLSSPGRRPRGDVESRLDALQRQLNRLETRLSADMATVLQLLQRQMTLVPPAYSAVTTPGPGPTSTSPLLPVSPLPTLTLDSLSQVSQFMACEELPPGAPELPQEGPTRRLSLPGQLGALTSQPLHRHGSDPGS
In short: (§3)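 Automated whole-cell patch clamp, holding potential −80 mV. Voltage protocol applied every 20 s. Baseline set with external solution containing 0.1% DMSO and stabilised 3 min. Compound applied until steady state, at least 3 min, then washout. Maximum tested concentration 40 μM, or 3 μM for cisapride as positive control.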

[18] = biological target: Voltage-gated inwardly rectifying potassium channel KCNH2 (Homo sapiens, UniProt Q12809); assay: Inhibition of hERG potassium channel assessed as […] at -80 mV holding potential incubated for 120 seconds by whole cell-automated voltage clamp analysis assay; assay type: toxicity; in short: as §3
Sequence of Voltage-gated inwardly rectifying potassium channel KCNH2 (Q12809 whole entry): as above

SMILES | MIC [1] [µg/mL] | MIC [2] [µg/mL] | MIC [3] [µg/mL] | MIC [4] [µg/mL] | MIC [5] [µg/mL] | MIC [6] [µg/mL] | MIC [7] [µg/mL] | MIC [8] [µg/mL] | MIC [9] [µg/mL] | MIC [10] [µg/mL] | MIC [11] [µg/mL] | MIC [12] [µg/mL] | MIC [13] [µg/mL] | MIC [14] [µg/mL] | MIC [15] [µg/mL] | MIC [16] [µg/mL] | inhibition at 2 min, 40 µM [17] [%] | IC50 [18] [µM]
CCC(CN)=C1CN(c2nc(NS(C)(=O)=O)nc3[nH]c4c(NC)cc(F)cc4c23)C1 | > 16 | > 16 | > 16 | > 16 | > 16 |  |  |  |  |  |  |  |  |  |  |  |  | 
[2H]C([2H])([2H])Nc1cc(F)cc2c1[nH]c1nc(Oc3cnc(C)nc3)nc(N3CC(=C(C)[C@H](C)N)C3)c12 |  |  |  |  |  | 0.5 (≈ 1.11 µM) | 0.5 (≈ 1.11 µM) | 0.125 (≈ 0.277 µM) | 2 (≈ 4.43 µM) | 8 (≈ 17.7 µM) | 2 (≈ 4.43 µM) | 0.5 (≈ 1.11 µM) | 0.5 (≈ 1.11 µM) | 8 (≈ 17.7 µM) | 2 (≈ 4.43 µM) |  |  | 
CC(C)(O/N=C(\C(=O)N[C@@H]1C(=O)N2C(C(=O)[O-])=C(C[N+]3(CCNC(=O)c4ccc(O)c(O)c4Cl)CCCC3)CS[C@H]12)c1csc(N)n1)C(=O)O [CEFIDEROCOL] |  |  |  |  |  | 0.25 (≈ 0.332 µM) | 4 (≈ 5.32 µM) | 4 (≈ 5.32 µM) | 2 (≈ 2.66 µM) | 32 (≈ 42.5 µM) | > 64 | 2 (≈ 2.66 µM) | 2 (≈ 2.66 µM) | 1 (≈ 1.33 µM) | 4 (≈ 5.32 µM) |  |  | 
CCC(CO)=C1CN(c2nc(C(=O)Nc3cnc(C)nc3)nc3[nH]c4c(NC)cc(F)cc4c23)C1 |  |  | > 64 | > 64 |  |  |  |  |  |  |  |  |  |  |  |  |  | 
CCC(CN)=C1CN(c2nc(Oc3cnc(C(C)(C)O)nc3)nc3[nH]c4c(NC)cc(F)cc4c23)C1 | < 0.008 | < 0.008 | 1 (≈ 2.03 µM) | 0.5 (≈ 1.02 µM) | > 16 |  |  |  |  |  |  |  |  |  |  |  |  | 
C[C@@H](O)[C@H]1C(=O)N2C(C(=O)O)=C(S[C@@H]3CN[C@H](C(=O)N(C)C)C3)[C@H](C)[C@H]12 [MEROPENEM] |  |  |  |  |  | 0.25 (≈ 0.652 µM) | 4 (≈ 10.4 µM) | 0.06 (≈ 0.156 µM) | ≥ 64 | 16 (≈ 41.7 µM) | 16 (≈ 41.7 µM) | > 32 | > 32 | 8 (≈ 20.9 µM) | 1 (≈ 2.61 µM) |  |  | 
CCC(CN)=C1CN(c2nc(Oc3cnc(C)nc3)nc3[nH]c4c(NC)cc(F)c(F)c4c23)C1 | 0.25 (≈ 0.536 µM) | < 0.03 | 64 (≈ 137 µM) | 0.5 (≈ 1.07 µM) | > 64 |  |  |  |  |  |  |  |  |  |  | 0.25 (≈ 0.536 µM) |  | 
CNc1cc(F)cc2c1[nH]c1nc(Oc3cnc(C)nc3)nc(N3CC(=C(C)CN)C3)c12 | < 0.008 | < 0.008 | 2 (≈ 4.6 µM) | 0.06 (≈ 0.138 µM) | > 4 |  |  |  |  |  |  |  |  |  |  |  | 4.8 | > 40
CNc1cc(F)cc2c1[nH]c1nc(Oc3cnc(C)nc3)nc(N3CC/C(=C(\F)CN)C3)c12 | < 0.008 | < 0.008 | 0.015 (≈ 0.0332 µM) | < 0.06 | 2 (≈ 4.42 µM) |  |  |  |  |  |  |  |  |  |  | 0.008 (≈ 0.0177 µM) | 41.6 | > 40
CNc1cc(F)cc2c1[nH]c1nc(Oc3cnc(C)nc3)nc(N3CC(=CC(C)O)C3)c12 (stereo unspecified) | < 0.008 | < 0.008 | 0.5 (≈ 1.15 µM) | 0.125 (≈ 0.287 µM) | > 16 |  |  |  |  |  |  |  |  |  |  |  |  | 
CNc1cc(F)cc2c1[nH]c1nc(Oc3cnc(C)nc3)nc(N3CC(=C(Br)CN)C3)c12 | < 0.008 | < 0.008 | 0.06 (≈ 0.12 µM) | 0.015 (≈ 0.03 µM) | 2 (≈ 4.01 µM) |  |  |  |  |  |  |  |  |  |  |  |  | 
CNc1cc(F)cc2c1[nH]c1nc(Oc3cnc(C)nc3)nc(N3CCC(=C(F)CN)CC3)c12 | 0.015 (≈ 0.0322 µM) | < 0.008 | 0.5 (≈ 1.07 µM) | 0.06 (≈ 0.129 µM) | > 8 |  |  |  |  |  |  |  |  |  |  | 0.015 (≈ 0.0322 µM) | 70.4 | 18.4
